Hits are enriched below; roughly 3.8% of the tested compounds scored in any of these assays.
hERG rescue = hERG (human) protection from proarrhythmic block; Q12809; CHO-hERG, FluxOR thallium flux, dofetilide IC70 present; activation (rescue from dofetilide block), less the hit threshold, % at 10 µM; actives 0.51% (n = 310,000);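 active means activation above the mean of controls blocked by dofetilide plus 5 SD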;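 further: thallium influx through hERG after potassium depolarization seen as dye fluorescence rise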
KCNQ1 block = blocks the human KCNQ1 potassium channel. CHO-K1 KCNQ1, FluxOR thallium flux fluorescence; stronger effect = higher value. B-score at 10 µM. actives 1.3% (n = 310,000);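 active means compounds whose thallium flux B-score, printed positive for inhibition, exceeds three library SD while starting fluorescence stays within three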;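 further: channel opened by potassium depolarization with thallium stimulus after 20 min compound exposure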
Target sequence (P51787 whole entry, looked up): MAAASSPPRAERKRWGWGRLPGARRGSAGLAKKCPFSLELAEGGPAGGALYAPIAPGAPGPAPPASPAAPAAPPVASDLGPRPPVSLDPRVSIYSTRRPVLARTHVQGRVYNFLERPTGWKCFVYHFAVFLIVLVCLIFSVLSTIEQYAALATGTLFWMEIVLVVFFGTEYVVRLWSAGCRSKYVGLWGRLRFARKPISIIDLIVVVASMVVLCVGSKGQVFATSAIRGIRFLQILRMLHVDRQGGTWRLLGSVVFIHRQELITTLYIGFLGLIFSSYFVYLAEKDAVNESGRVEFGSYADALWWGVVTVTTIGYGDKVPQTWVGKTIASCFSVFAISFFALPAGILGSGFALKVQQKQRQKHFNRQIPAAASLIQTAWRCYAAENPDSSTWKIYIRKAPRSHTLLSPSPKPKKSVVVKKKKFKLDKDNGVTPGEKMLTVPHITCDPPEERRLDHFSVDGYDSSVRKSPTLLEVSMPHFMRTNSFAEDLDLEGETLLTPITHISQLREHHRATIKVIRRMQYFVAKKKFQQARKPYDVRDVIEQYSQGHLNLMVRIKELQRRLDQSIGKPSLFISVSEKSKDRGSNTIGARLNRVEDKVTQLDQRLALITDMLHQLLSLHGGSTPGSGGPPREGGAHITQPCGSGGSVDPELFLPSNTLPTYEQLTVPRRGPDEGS
KCNQ1 act = potentiators or activators of human KCNQ1 potassium channel. P51787. actives 0.35% (n = 310,000). CHO-K1 KCNQ1, thallium flux FluxOR fluorescence; stronger effect = higher value. B-score at 10 µM;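 active means fluorescence ratio B-score, a plate-corrected score, at least three library SD, with initial intensity B-score within 5 SD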
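Doses: Single concentration per compound, DMSO matched to controls | Test system: KCNQ1-transfected CHO-K1 cells | Timing: 90 min dye loading and 20 min compound exposure, both at room temperature | Measured by: Kinetic FluxOR thallium fluorescence, 10-s 1-Hz baseline, 110-s post-stimulus read | Medium: Assay buffer with matched DMSO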
KCNK9 inh = human KCNK9 channel inhibition | Q9NPC2 | HEK293 KCNK9, FluxOR thallium flux fluorescence; stronger effect = lower value | actives 1.2% (n = 310,000) | B-score at 10 µM;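 active means ratio B-score over 3 SD below the library mean, with starting fluorescence within 5 SD of its mean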;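 further: negative B-score means less thallium flux so channel inhibition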
KCNK3 inh = human KCNK3 channel inhibition, primary screen. O14649. actives 0.84% (n = 340,000). AID 602410. B-score at 10 µM. CHO-KCNK3 thallium flux, FluxOR fluorescence; stronger effect = lower value;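 active means B-score under library mean minus 4 SD, starting fluorescence ratio at most library mean plus 5 SD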;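 further: more negative B-score means stronger inhibition of thallium flux through KCNK3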
Kir21 inh = blocks the mouse Kir2.1 inward-rectifier potassium channel; P35561; HEK293-Kir2.1, FluxOR thallium flux fluorescence; stronger effect = lower value; B-score at 10 µM; actives 0.85% (n = 310,000);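 active means fluorescence ratio B-score at or below minus 3 SD of library scores, with starting-brightness B-score within 2 SD, cut at about -4.2 in these data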;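 further: channel flux triggered by added potassium and thallium sulfate stimulus; B-score of peak minus minimum fluorescence over baseline after thallium stimulus; more negative B-score means stronger Kir2.1 block with less thallium influx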
Each line names hits and unclear results; the compound was inactive in the other large screens.

Nc1nc2ccccc2n1CCOc1ccc(Br)cc1	Kir21 inh -11
Cc1c(-c2nc(-c3ccncc3)no2)cccc1[N+](=O)[O-]	KCNQ1 act 11
CCCc1c(C)nc(N2CCN(c3cccc(OC)c3)CC2)[nH]c1=O	hERG rescue 5.9
S=C1NC[C@H](CC2CCCCC2)N1CCCCC1CCCCC1	none
COc1ccc(OC)c(CCNC(=O)CCc2cn(C)c3ccccc23)c1	Kir21 inh -5.6
CCCc1ccc(S(=O)(=O)N/N=C\c2ccc3c(c2)OCO3)cc1	none
C/C(=N\NC(N)=S)c1cc(-c2ccccc2)c(-c2ccccc2)s1	KCNK9 inh -8
CN(c1ccc(C(=O)NCc2ccc3c(c2)OCO3)cc1)S(=O)(=O)c1ccccc1	none
Cc1cc(C)c(C#N)c(SCC2COc3ccccc3O2)n1 (configuration not stated)	none
CC(C)[N+]1(C)[C@@H]2CC[C@H]1CC(OC(=O)C(CO)c1ccccc1)C2 (some centres not stated)	KCNQ1 act 22 (no result: hERG rescue)
COc1ccc([N+](=O)[O-])c(S(=O)(=O)c2ccccc2)n1	none
Cc1nn(-c2ccccn2)c2c1C(c1c(F)cccc1Cl)C1=C(N2)c2ccccc2C1=O (configuration not stated)	KCNK9 inh -6.9 (no result: KCNK3 inh)
CN(N=Nc1cccc([N+](=O)[O-])c1)c1ccccc1	KCNK9 inh -6.7
CCn1c(CSCc2ccc(F)cc2)nnc1SCC(=O)NCc1ccccc1	none
Cc1nc2c(=O)n(C)c(=O)n(C)c2nc1Cl	none
Nc1ccc(S(=O)(=O)Nc2cc(Cl)c(N)c(Cl)c2)cc1	none (no result: hERG rescue, KCNQ1 block, KCNQ1 act, KCNK9 inh, Kir21 inh)
COC(CNC(=O)Cn1nc(Cc2ccncc2)c2ccccc2c1=O)OC	none
CN(C)c1ccc(N2C(=O)CSC2=S)cc1	hERG rescue 6.8
O=C(NN=Cc1ccc(OC(F)F)cc1)c1ccc(NS(=O)(=O)c2cccs2)cc1	none (no result: hERG rescue, KCNQ1 block, KCNQ1 act, KCNK9 inh, Kir21 inh)
Cc1c(N2C(=O)/C(=C/c3cccc4ccccc34)SC2=S)c(=O)n(-c2ccccc2)n1C	none
NC(=O)C1CCN(CC(=O)Nc2nccs2)CC1	none
CC(C)N(Cc1ccccc1)C(=S)NCc1ccccc1	Kir21 inh -4.2
COc1cccc2sc(Nc3nnc(-c4ccccc4Cl)o3)nc12	hERG rescue 8.7, KCNQ1 act 15
CCOC(=O)C1=C(C)NC(=O)NC1c1c(C)nn(-c2ccccc2)c1Cl (configuration not stated)	none
Cc1ccc(CC(=O)Nc2ccccc2-c2ccccc2)cc1C	none
O=C(/C=C/c1ccccc1Cl)N(Cc1ccccc1)C1CCS(=O)(=O)C1 (configuration not stated)	none
CN[C@@H]1CC[C@H](c2ccc(Cl)c(Cl)c2)c2ccccc21	Kir21 inh -5.8 (no result: hERG rescue)
COc1cc(CNC2CCCC2)cc(Cl)c1OCc1ccccc1F	Kir21 inh -4.7
CC(C)C(=O)N1CCC(n2nccc2NC(=O)CCc2ccccc2)CC1	none
CCOC(=O)CN1C(=O)N[C@@H](c2cccc(F)c2)C(C(=O)OC)=C1C	Kir21 inh -6.09
CC1=NNC(=O)C1CC(=O)N/N=C/C=C/c1ccccc1 (configuration not stated)	hERG rescue 21
Cc1ccc(-n2cccc2C(=S)N=P(N(C)C)(N(C)C)N(C)C)cc1	KCNK9 inh -7.6, Kir21 inh -12
O=C(c1cccc(OC2CCN(Cc3ccc(F)cc3Cl)CC2)c1)N1CCCC1	Kir21 inh -4.69
O=C(Cc1cccc([N+](=O)[O-])c1)Nc1ccc(C(=O)N2CCCCC2)cc1	none (no result: hERG rescue, KCNQ1 block, KCNQ1 act, KCNK9 inh, Kir21 inh)
COc1ccc(Nc2cc(C)c3ccc(O)cc3n2)cc1	Kir21 inh -4.69
Cc1cc(=O)oc2cc(NC(=O)COc3ccccc3[N+](=O)[O-])ccc12	none (no result: hERG rescue, KCNQ1 block, KCNQ1 act, KCNK9 inh, Kir21 inh)
Cc1cc(C=O)c2c(c1)C=CC1(Oc3ccccc3C(=O)N1C)O2 (configuration not stated)	hERG rescue 21 (no result: KCNK3 inh)
CCn1nc(C)c(/C=N/NC(=S)Nc2ccc(Cl)cc2Cl)c1C	hERG rescue 4.8
Cc1ccc(NC(=S)N/N=C/c2c(C)[nH]c3ccccc23)cc1	KCNQ1 block 6
CC(C)=CCC/C(C)=C/CCC(C)NCCN1CCNCC1 (configuration not stated)	Kir21 inh -7.4 (no result: KCNK3 inh)
COc1ccc(Cn2nnnc2C(C(C)C)N(Cc2ccco2)Cc2cccs2)cc1 (configuration not stated)	KCNK9 inh -7.55
CC(SCc1nc2sc3c(c2c(=O)[nH]1)CCCC3)C(=O)Nc1ccccn1 (configuration not stated)	none
O=C1CN(C(=O)c2c(F)cccc2F)C(c2ccc(F)cc2)c2cc(F)ccc2N1 (configuration not stated)	none
COc1ccc(-c2cn(CCO)c(CCN)n2)cc1	none (no result: hERG rescue, KCNQ1 block, KCNQ1 act, KCNK9 inh, Kir21 inh)
CCn1c2ccccc2c2cc(N=C3SC(CC(=O)Nc4ccccc4OC)C(=O)N3CCOC)ccc21 (configuration not stated)	KCNK9 inh -7.1
CSc1ccc(CN2CCC(N3CC(C)OC(C)C3)CC2)cc1 (configuration not stated)	none
Cn1c(=O)c(NCCO)c2c3c(cccc31)C(=O)c1ccccc1-2	KCNQ1 block 25
CCc1nc(NCC2CCCO2)c2oc3ccccc3c2n1 (configuration not stated)	KCNK3 inh -28
O=C(NNc1c(F)c(F)cc(F)c1F)c1cc2ccccc2oc1=O	hERG rescue 9.9
O=C(CSc1ccc(Cl)cc1)N1N=CCC1c1ccccc1 (configuration not stated)	Kir21 inh -6.1
COc1cccc(/C=C(/C#N)c2ccc(F)cc2)c1OCc1cccc(C(=O)O)c1	none
Cc1ccc(S(=O)(=O)CCC(=O)OCC(=O)NC(C)c2ccccc2)cc1 (configuration not stated)	none (no result: hERG rescue, KCNQ1 block, KCNQ1 act, KCNK9 inh, Kir21 inh)
Cc1ccccc1N(C(=O)c1snc(C(N)=O)c1N)C(C(=O)NCC1CCCO1)c1ccc(F)cc1 (configuration not stated)	none
COc1cccc(-c2cc(C(F)(F)F)nc(N3CCC(C)CC3)n2)c1	hERG rescue 5.1
CCOC(=O)[C@@H]1[C@H]2COc3cc(OC)ccc3[C@@H]2N2C(=O)N(c3cccc(Cl)c3)C(=O)[C@@]12C	none
CN1CCN(NC(=O)CC(C)(C)C)CC1	none
COC(=O)C1=C(COc2ccc(F)cc2)NC(=O)NC1c1ccc(C)cc1C (configuration not stated)	hERG rescue 7.4
CC(C)CC(=O)NC(=S)Nc1nc(-c2cccc3ccccc23)cs1	KCNQ1 act 34
COCc1cc(N2CCOCC2)nc(SCc2ccc(Cl)cc2)n1	none
C[C@@H](C(=O)N[C@@H](Cc1c[nH]c2ccccc12)C(=O)O)n1nnc2ccccc2c1=O	none
NS(=O)(=O)c1ccc(CCNC(=O)CN2CCN(Cc3cccc4ccccc34)CC2)cc1	none
COc1cc(C(=O)NCc2nnc(SCC(=O)N3CCc4ccccc43)o2)cc(OC)c1OC	none
O=C(CCSCc1ccccc1F)NCc1cccs1	none

Assay outcomes (PubChem BioAssay)
